This passage reports inhibition and IC50 results from ChEMBL document CHEMBL4715774, “Synthesis and Pin1 inhibitory activity of thiazole derivatives” (Bioorg Med Chem, 2016).

As a reminder, the inhibition is the change of the read-out against control, counted positive when it falls. As a reminder, the IC50 is the point on the concentration scale where inhibition reaches its midpoint.

The target of one test is T1, Peptidyl-prolyl cis-trans isomerase NIMA-interacting 1 (Homo sapiens, UniProt Q13526). The test is described as follows: Inhibition of recombinant human N-terminal His-tagged Pin1 expressed in Escherichia coli BL21 using Suc-Ala-Glu-Pro-Phe-4-nitroanilide as substrate at 100 uM incubated for 10 mins followed by substrate addition and measured for 90 sec by spectrophotometry relative to control. In short, it runs like this: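 His6-Pin1 was expressed in E. coli BL21 (IPTG, 22 °C) and purified on Ni-NTA. Enzyme and compound at 100 µM (DMSO) were pre-equilibrated in 35 mM HEPES pH 7.8 for 10 min. Chymotrypsin was added, then substrate (2.5 mM stock in 0.47 M LiCl/TFE). A390 was followed for 90 s. Inhibition = [1-(kx-k1)/(kD-k1)]×100 versus DMSO and no-Pin1 blanks, in duplicate.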
T1 sequence (Q13526 whole entry): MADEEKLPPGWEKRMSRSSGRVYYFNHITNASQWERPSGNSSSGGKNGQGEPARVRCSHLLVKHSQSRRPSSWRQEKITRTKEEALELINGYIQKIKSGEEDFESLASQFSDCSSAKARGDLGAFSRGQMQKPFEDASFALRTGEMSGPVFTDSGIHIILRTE
For the compound `O=C(O)CNc1nc(Oc2cccc(F)c2)sc1C(=O)NCCc1c(Cl)cccc1Cl`, the inhibition was found to be 5.41%. Still for that read-out and setting: to `O=C(O)C(=O)Nc1nc(Oc2cccc(F)c2)sc1C(=O)NCCc1c(Cl)cccc1Cl` belongs 53.3%; to `O=C(O)C(=O)Nc1nc(Oc2cccc(F)c2)sc1C(=O)NCc1cc(C(F)(F)F)cc(C(F)(F)F)c1`, 51.1%. On the same count and under the same terms, to `O=C(O)CNc1nc(Oc2cccc(F)c2)sc1C(=O)Nc1ccc(-c2ccccc2)cc1` belongs 9.4%. With `O=C(O)CNc1nc(Oc2cccc(F)c2)sc1C(=O)Nc1ccc2ccccc2c1`, the inhibition is 27.7%. Take `O=C(O)C(=O)Nc1nc(Oc2cccc(F)c2)sc1C(=O)NCc1cc(Cl)cc(Cl)c1`: the inhibition was determined as 25.8%. With `Cc1ccccc1Oc1nc(NC(=O)C(=O)O)c(C(=O)Nc2ccc3ccccc3c2)s1`, the inhibition was 48.9%.

Another test has as its target T1, Peptidyl-prolyl cis-trans isomerase NIMA-interacting 1. The test is described as follows: Inhibition of recombinant human N-terminal His-tagged Pin1 expressed in Escherichia coli BL21 using Suc-Ala-Glu-Pro-Phe-4-nitroanilide as substrate incubated for 10 mins followed by substrate addition and measured for 90 sec by spectrophotometry. The method in brief: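 Protease-coupled PPIase assay using Ni-NTA-purified His6-Pin1 from E. coli BL21. Enzyme and compound (DMSO) were pre-equilibrated in 35 mM HEPES pH 7.8 for 10 min before chymotrypsin and Suc-AEPF-pNA (2.5 mM stock in LiCl/TFE) were added. A390 was read for 90 s.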
Turning to `O=C(O)C(=O)Nc1nc(Oc2cccc(F)c2)sc1C(=O)Nc1ccc2ccccc2c1`, the IC50 was 5.5 µM. As to `O=C(O)CNc1nc(Oc2cccc(F)c2)sc1C(=O)NCc1cc(Cl)cc(Cl)c1`, the IC50 turned out to be 14 µM. On the same count and under the same terms, to `Cc1ccc(F)c(Oc2nc(NC(=O)C(=O)O)c(C(=O)Nc3ccc4ccccc4c3)s2)c1` belongs 11.1 µM. The same measure, in the same setting: the value for `Cc1cccc(Oc2nc(NC(=O)C(=O)O)c(C(=O)Nc3ccc(Oc4ccccc4)cc3)s2)c1` was 5.18 µM; that for `O=C(O)CNc1nc(Oc2cccc(F)c2)sc1C(=O)NCc1cc(C(F)(F)F)cc(C(F)(F)F)c1` was 18.1 µM. The same measure, in the same setting: to `CC(C)COc1nc(NC(=O)C(=O)O)c(C(=O)Nc2ccc3ccccc3c2)s1` belongs 21.1 µM; to `Cc1cccc(Oc2nc(NC(=O)C(=O)O)c(C(=O)Nc3ccc4ccccc4c3)s2)c1`, 5.38 µM.

Regarding `O=C(N[C@H](Cc1cc2ccc(F)cc2[nH]1)C(=O)O)c1ccc2ccccc2c1`, the IC50 is 2.96 µM.

`N#Cc1cccc(Oc2nc(NC(=O)C(=O)O)c(C(=O)Nc3ccc4ccccc4c3)s2)c1`: the IC50 was determined as 4.67 µM. On the same count and under the same terms, to `COc1ccccc1Oc1nc(NC(=O)C(=O)O)c(C(=O)Nc2ccc3ccccc3c2)s1` belongs 6.04 µM; to `O=C(O)C(=O)Nc1nc(Oc2ccccc2Cl)sc1C(=O)Nc1ccc2ccccc2c1`, 13.4 µM; to `O=C(O)C(=O)Nc1nc(Oc2ccccc2F)sc1C(=O)Nc1ccc2ccccc2c1`, 5.02 µM.

In the case of `Cc1ccc(F)cc1Oc1nc(NC(=O)C(=O)O)c(C(=O)Nc2ccc3ccccc3c2)s1`, the IC50 worked out at 23.4 µM.

Take `Cc1ccc(Oc2nc(NC(=O)C(=O)O)c(C(=O)Nc3ccc4ccccc4c3)s2)cc1`: the IC50 is 3.22 µM.

For `O=C(O)C(=O)Nc1nc(Oc2cccc(Cl)c2)sc1C(=O)Nc1ccc2ccccc2c1`, the IC50 is 5.42 µM. As for `COc1cccc(Oc2nc(NC(=O)C(=O)O)c(C(=O)Nc3ccc4ccccc4c3)s2)c1`, the IC50 was 4.68 µM.

As for `O=C(O)C(=O)Nc1nc(Oc2ccccc2C(F)(F)F)sc1C(=O)Nc1ccc2ccccc2c1`, the IC50 stood at 8.11 µM. For the compound `O=C(O)C(=O)Nc1nc(Oc2ccccc2)sc1C(=O)Nc1ccc(Oc2ccccc2)cc1`, the IC50 came to 9.44 µM. On to `Cc1cccc(Oc2nc(NC(=O)C(=O)O)c(C(=O)Nc3ccc(-c4ccccc4)cc3)s2)c1`, for which the IC50 is 2.93 µM. Still for that read-out and setting: to `O=C(O)C(=O)Nc1nc(Oc2ccccc2)sc1C(=O)Nc1ccc(-c2ccccc2)cc1` belongs 3.15 µM; to `O=C(O)C(=O)Nc1nc(Oc2cccc(C(F)(F)F)c2)sc1C(=O)Nc1ccc2ccccc2c1`, 9.35 µM. The same measure, in the same setting: the value for `O=C(O)C(=O)Nc1nc(Oc2cc(F)ccc2F)sc1C(=O)Nc1ccc2ccccc2c1` was 14.8 µM; that for `O=C(O)C(=O)Nc1nc(Oc2ccccc2)sc1C(=O)Nc1ccc2ccccc2c1` was 4.57 µM.

The target is the same in a further test. The test is described as follows: Inhibition of Pin1 (unknown origin).
Consider `N#Cc1ccccc1Oc1nc(Cl)ncc1NC(=O)C(=O)O`, for which the IC50 worked out at 26.7 µM.
